Results published in ChEMBL document CHEMBL1828531, “Pyrazol-3-propanoic acid derivatives as novel inhibitors of leukotriene biosynthesis in human neutrophils” (Eur J Med Chem, 2011).

How the values were obtained:
[1] = target: T1, Polyunsaturated fatty acid 5-lipoxygenase (Homo sapiens, UniProt P09917); test: Inhibition of 5-Lipoxygenase in arachidonic acid-stimulated human neutrophils after 15 mins by HPLC analysis in presence of A23187
T1 sequence (P09917 whole entry): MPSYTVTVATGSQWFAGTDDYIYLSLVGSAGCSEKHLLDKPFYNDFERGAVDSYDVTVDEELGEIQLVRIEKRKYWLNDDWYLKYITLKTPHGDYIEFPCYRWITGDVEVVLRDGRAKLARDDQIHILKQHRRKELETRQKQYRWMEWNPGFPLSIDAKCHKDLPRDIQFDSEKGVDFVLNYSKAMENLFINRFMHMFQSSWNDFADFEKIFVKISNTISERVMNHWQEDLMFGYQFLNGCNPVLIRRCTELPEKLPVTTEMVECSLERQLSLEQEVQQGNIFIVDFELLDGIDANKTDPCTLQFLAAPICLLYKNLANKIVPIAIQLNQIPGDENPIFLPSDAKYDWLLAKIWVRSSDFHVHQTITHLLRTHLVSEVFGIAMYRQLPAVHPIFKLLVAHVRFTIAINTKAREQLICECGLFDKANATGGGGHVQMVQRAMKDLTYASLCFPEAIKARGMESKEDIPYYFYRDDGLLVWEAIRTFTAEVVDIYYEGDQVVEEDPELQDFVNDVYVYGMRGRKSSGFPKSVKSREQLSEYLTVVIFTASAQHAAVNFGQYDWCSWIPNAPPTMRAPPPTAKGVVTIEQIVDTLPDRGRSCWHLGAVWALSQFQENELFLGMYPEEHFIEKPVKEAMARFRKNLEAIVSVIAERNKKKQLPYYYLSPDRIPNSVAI
How it was run: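 Human neutrophils, 5 × 10^6/mL in PBS/glucose/1 mM CaCl2, preincubated 15 min at RT, then 2.5 µM A23187 plus 20 µM AA for 10 min at 37 °C. Methanol stop, PGB1 internal standard, HPLC of LTB4, its all-trans isomers and 5-H(p)ETE. Residual % versus 0.3% DMSO vehicle, mean ± SEM, n = 3–5. IC50 by linear interpolation from 4–5 concentrations.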

[2] = target: T2, Prostaglandin G/H synthase 2 (Homo sapiens) (UniProt P35354); test: Inhibition of COX2-mediated 6-keto PGF1alpha production in IL1-beta stimulated human A549 cells assessed as residual activity at 10 uM after 10 mins by EIA; format: cell-based
T2 sequence (whole entry): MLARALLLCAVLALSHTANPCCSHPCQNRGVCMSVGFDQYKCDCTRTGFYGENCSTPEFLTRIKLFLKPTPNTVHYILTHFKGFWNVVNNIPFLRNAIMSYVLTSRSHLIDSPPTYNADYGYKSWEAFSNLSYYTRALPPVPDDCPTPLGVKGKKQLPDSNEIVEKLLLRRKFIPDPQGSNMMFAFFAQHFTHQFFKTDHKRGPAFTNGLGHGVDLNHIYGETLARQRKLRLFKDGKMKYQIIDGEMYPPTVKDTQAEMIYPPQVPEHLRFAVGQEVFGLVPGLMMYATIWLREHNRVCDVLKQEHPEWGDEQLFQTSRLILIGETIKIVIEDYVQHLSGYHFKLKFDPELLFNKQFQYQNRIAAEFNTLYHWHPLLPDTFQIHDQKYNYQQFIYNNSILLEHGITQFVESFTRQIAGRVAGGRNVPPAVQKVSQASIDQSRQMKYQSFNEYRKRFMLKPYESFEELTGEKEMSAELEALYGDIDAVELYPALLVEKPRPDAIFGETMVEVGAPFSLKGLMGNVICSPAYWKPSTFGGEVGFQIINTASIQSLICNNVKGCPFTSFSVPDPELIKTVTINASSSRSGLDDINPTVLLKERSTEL
How it was run: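 A549 cells stimulated with IL-1β (1 ng/ml) 72 h in DMEM with 2% FCS, trypsinized and washed. 10^6 cells/mL PBS with 1 mM CaCl2 preincubated with compound 10 min at 37 °C. 3 µM AA added for 15 min at 37 °C, stopped on ice. 6-keto PGF1α in supernatant measured by EIA.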

[3] = target: T1, Polyunsaturated fatty acid 5-lipoxygenase; test: Inhibition of recombinant human 5-Lipoxygenase expressed in Escherichia coli lysate after 10 mins by HPLC analysis
How it was run: (§1)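 Human 5-LO expressed at 30 °C in E. coli MV1190 (pT3-5LO); lysate 40,000 g supernatant in PBS pH 7.4 with 1 mM EDTA. Preincubated with compound 10 min at 4 °C, warmed 30 s at 37 °C. Started with 2 mM CaCl2 plus 20 µM AA, 10 min at 37 °C. Methanol stop, HPLC. Residual % versus 0.3% DMSO vehicle, n = 3–5.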

[4] = target: T3, Polyunsaturated fatty acid 5-lipoxygenase (Homo sapiens) (UniProt P09917); test: Inhibition of recombinant human 5-Lipoxygenase expressed in Escherichia coli lysate assessed as residual activity using arachidonic acid as substrate at 10 uM after 10 mins by HPLC analysis; how it was run: as §1
T3 sequence (whole entry): T1 sequence (P09917 whole entry)

[5] = target: T4, Polyunsaturated fatty acid lipoxygenase ALOX15 (Homo sapiens) (UniProt P16050); test: Inhibition of 15-Lipoxygenase-mediated 15-HETE in human neutrophil assessed as residual activity at 30 uM after 15 mins by HPLC analysis
T4 sequence (whole entry): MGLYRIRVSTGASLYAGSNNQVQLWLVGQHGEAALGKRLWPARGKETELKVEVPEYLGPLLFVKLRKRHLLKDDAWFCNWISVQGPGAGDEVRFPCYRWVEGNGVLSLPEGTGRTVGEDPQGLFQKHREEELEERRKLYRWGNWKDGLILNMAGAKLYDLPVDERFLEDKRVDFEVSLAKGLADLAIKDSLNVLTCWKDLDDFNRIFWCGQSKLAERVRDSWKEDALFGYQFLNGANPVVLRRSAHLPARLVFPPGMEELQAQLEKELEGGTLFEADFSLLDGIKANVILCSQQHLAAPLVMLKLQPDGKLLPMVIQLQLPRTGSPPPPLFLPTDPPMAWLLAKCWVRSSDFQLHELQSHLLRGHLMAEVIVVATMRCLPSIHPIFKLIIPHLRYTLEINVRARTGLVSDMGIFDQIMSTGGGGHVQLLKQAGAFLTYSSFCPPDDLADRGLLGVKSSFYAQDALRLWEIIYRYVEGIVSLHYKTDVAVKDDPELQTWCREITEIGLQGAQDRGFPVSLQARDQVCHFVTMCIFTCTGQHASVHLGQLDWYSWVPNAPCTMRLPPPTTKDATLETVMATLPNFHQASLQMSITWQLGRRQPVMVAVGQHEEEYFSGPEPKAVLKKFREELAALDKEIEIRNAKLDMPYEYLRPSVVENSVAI
How it was run: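 Freshly isolated human blood neutrophils, 5 × 10^6/mL in PBS pH 7.4 with 1 mg/mL glucose and 1 mM CaCl2, preincubated with compound 15 min at RT. Stimulated with 2.5 µM A23187 plus 20 µM AA for 10 min at 37 °C. Stopped with methanol/HCl, PGB1 internal standard. 12-HETE or 15-HETE measured by HPLC. Residual activity tested at 30 µM.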

SMILES | IC50 [1] [µM] | Activity [2] [%] | IC50 [3] [µM] | Activity [4] [%] | Activity [5] [%]
Cc1ccc(-c2cc(CCC(=O)Oc3ccc(C(C)C)cc3)nn2-c2ccccc2)cc1 | 2 | 111 | > 10 | 92.6 | 124
Cc1ccc(-c2cc(CCC(=O)Oc3ccc(C(C)C)cc3)nn2-c2ccc(Cl)nn2)cc1 | 8 | 99.9 | > 10 | 83.4 | –
Cc1ccc(-c2cc(CCC(=O)N3CCN(Cc4ccc(C(C)(C)C)cc4)CC3)nn2-c2ccc3ccccc3n2)cc1 | 3.5 | 79 | > 10 | 115 | 145
CCOC(=O)C1CCN(C(=O)CCc2cc(-c3ccc(C)cc3)n(-c3ccc4ccccc4n3)n2)CC1 | 4 | 66.3 | > 10 | 55.9 | 149
CCOC(=O)C1CCN(C(=O)CCc2cc(-c3ccc(C(F)(F)F)cc3)n(-c3ccc(Cl)nn3)n2)CC1 | 15 | 78.6 | > 10 | 84 | 71
Cc1ccc(-c2cc(CCC(=O)N3CCN(Cc4ccc(C(C)(C)C)cc4)CC3)nn2-c2ccccc2)cc1 | 2.7 | 97 | > 10 | 62.9 | 261
Cc1ccc(-c2cc(CCC(=O)Oc3ccc(C(C)C)cc3)nn2-c2ccc3ccccc3n2)cc1 | > 10 | 97 | > 10 | 86.1 | 92
CC(C)(C)c1ccc(CN2CCN(C(=O)CCc3cc(-c4ccc(F)cc4)n(-c4ccc(Cl)nn4)n3)CC2)cc1 | 1.6 | 84.2 | > 10 | 103 | 175
CCOC(=O)C1CCN(C(=O)CCc2cc(-c3ccc(C)cc3)n(-c3ccccc3)n2)CC1 | 2.4 | 86.3 | > 10 | 79.5 | 196
